Assay results from ChEMBL document CHEMBL4689842, “EUbOPEN Chemogenomics Library wave 1” (2021).

Tested on: Fibroblast
Assay: Multiplex assay against human fibroblast
Format: toxicity, cell-based
Outline: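 Tubulin, mitochondrial-mass and membrane-permeability phenotypes are per cents of healthy-nucleus cells. Cells were gated by CellPathfinder machine learning into Hoechst high-intensity objects or normal cells, normal cells into healthy, pyknosed or fragmented nuclei, and pyknosed cells into mitotic or apoptotic. Before that, live cells stained at seeding with Hoechst33342, BioTracker Green Microtubule Cytoskeleton Dye, MitoTracker Red and Annexin V Alexa Fluor 680 were imaged on a CQ1 microscope at 37°C and 5% CO2 after compound addition.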

[1] = 12 h, 1 µM, compound concentration 1 uM, replicate 1
[2] = 12 h, 1 µM, compound concentration 1 uM, replicate 2
[3] = 12 h, 10 µM, compound concentration 10 uM, replicate 1
[4] = 12 h, 10 µM, compound concentration 10 uM, replicate 2
[5] = 24 h, 1 µM, compound concentration 1 uM, replicate 1
[6] = 24 h, 1 µM, compound concentration 1 uM, replicate 2
[7] = 24 h, 10 µM, compound concentration 10 uM, replicate 1
[8] = 24 h, 10 µM, compound concentration 10 uM, replicate 2
[9] = 48 h, 1 µM, compound concentration 1 uM, replicate 1
[10] = 48 h, 1 µM, compound concentration 1 uM, replicate 2
[11] = 48 h, 10 µM, compound concentration 10 uM, replicate 1
[12] = 48 h, 10 µM, compound concentration 10 uM, replicate 2

`CCN1CCN(Cc2ccc(Nc3ncc(F)c(-c4cc(F)c5nc(C)n(C(C)C)c5c4)n3)nc2)CC1.CS(=O)(=O)O` was tested, and the “Population Apoptotic (%)” value [1] was 75%, the “Population Fragmented Nuclei (%)” value [1] was 39% and the “Population Healthy Nuclei (%)” value [1] was 40%. The “Population Hoechst High Intensity Objects (%)” value [1] was 15%, the “Population Membrane Permeable-Phenotype (%)” value [1] was 17% and the “Population Mitochondria Different-Phenotype (%)” value [1] was 21%. The “Population Mitotic Cells (%)” value [1] was 25%, the “Population Normal (%)” value [1] was 84% and the “Population Pyknosed Nuclei (%)” value [1] was 20%. For the same molecule, the “Population Tubulin-Different-Phenotype (%)” value [1] was 57%, the “Total Cell Count” value [1] was 187 and the “Population Apoptotic (%)” value [2] was 40%. The “Population Fragmented Nuclei (%)” value [2] was 17%, the “Population Healthy Nuclei (%)” value [2] was 67% and the “Population Hoechst High Intensity Objects (%)” value [2] was 6%. For the same molecule, the “Population Membrane Permeable-Phenotype (%)” value [2] was 8%, the “Population Mitochondria Different-Phenotype (%)” value [2] was 91% and the “Population Mitotic Cells (%)” value [2] was 60%. For the same molecule, the “Population Normal (%)” value [2] was 93%, the “Population Pyknosed Nuclei (%)” value [2] was 14% and the “Population Tubulin-Different-Phenotype (%)” value [2] was 97%. For the same molecule, the “Total Cell Count” value [2] was 73, the “Population Apoptotic (%)” value [3] was 63% and the “Population Fragmented Nuclei (%)” value [3] was 40%. For the same molecule, the “Population Healthy Nuclei (%)” value [3] was 13%, the “Population Hoechst High Intensity Objects (%)” value [3] was 17% and the “Population Membrane Permeable-Phenotype (%)” value [3] was 52%. The “Population Mitochondria Different-Phenotype (%)” value [3] was 5%, the “Population Mitotic Cells (%)” value [3] was 36% and the “Population Normal (%)” value [3] was 82%. The “Population Pyknosed Nuclei (%)” value [3] was 46%, the “Population Tubulin-Different-Phenotype (%)” value [3] was 47% and the “Total Cell Count” value [3] was 158. For the same molecule, the “Population Apoptotic (%)” value [4] was 83%, the “Population Fragmented Nuclei (%)” value [4] was 32% and the “Population Healthy Nuclei (%)” value [4] was 22%. For the same molecule, the “Population Hoechst High Intensity Objects (%)” value [4] was 9%, the “Population Membrane Permeable-Phenotype (%)” value [4] was 88% and the “Population Mitochondria Different-Phenotype (%)” value [4] was 94%. The “Population Mitotic Cells (%)” value [4] was 16%, the “Population Normal (%)” value [4] was 90% and the “Population Pyknosed Nuclei (%)” value [4] was 45%. The “Population Tubulin-Different-Phenotype (%)” value [4] was 100%, the “Total Cell Count” value [4] was 88 and the “Population Apoptotic (%)” value [5] was 44%. For the same molecule, the “Population Fragmented Nuclei (%)” value [5] was 39%, the “Population Healthy Nuclei (%)” value [5] was 45% and the “Population Hoechst High Intensity Objects (%)” value [5] was 21%. For the same molecule, the “Population Membrane Permeable-Phenotype (%)” value [5] was 15%, the “Population Mitochondria Different-Phenotype (%)” value [5] was 8% and the “Population Mitotic Cells (%)” value [5] was 55%. The “Population Normal (%)” value [5] was 78%, the “Population Pyknosed Nuclei (%)” value [5] was 15% and the “Population Tubulin-Different-Phenotype (%)” value [5] was 69%. The “Total Cell Count” value [5] was 240, the “Population Apoptotic (%)” value [6] was 58% and the “Population Fragmented Nuclei (%)” value [6] was 20%. The “Population Healthy Nuclei (%)” value [6] was 61%, the “Population Hoechst High Intensity Objects (%)” value [6] was 10% and the “Population Membrane Permeable-Phenotype (%)” value [6] was 21%. For the same molecule, the “Population Mitochondria Different-Phenotype (%)” value [6] was 85%, the “Population Mitotic Cells (%)” value [6] was 41% and the “Population Normal (%)” value [6] was 89%. For the same molecule, the “Population Pyknosed Nuclei (%)” value [6] was 17%, the “Population Tubulin-Different-Phenotype (%)” value [6] was 87% and the “Total Cell Count” value [6] was 75. The “Population Apoptotic (%)” value [7] was 80%, the “Population Fragmented Nuclei (%)” value [7] was 45% and the “Population Healthy Nuclei (%)” value [7] was 16%. For the same molecule, the “Population Hoechst High Intensity Objects (%)” value [7] was 25%, the “Population Membrane Permeable-Phenotype (%)” value [7] was 46% and the “Population Mitochondria Different-Phenotype (%)” value [7] was 0%. The “Population Mitotic Cells (%)” value [7] was 20%, the “Population Normal (%)” value [7] was 74% and the “Population Pyknosed Nuclei (%)” value [7] was 38%. For the same molecule, the “Population Tubulin-Different-Phenotype (%)” value [7] was 53%, the “Total Cell Count” value [7] was 122 and the “Population Apoptotic (%)” value [8] was 97%. For the same molecule, the “Population Fragmented Nuclei (%)” value [8] was 27%, the “Population Healthy Nuclei (%)” value [8] was 13% and the “Population Hoechst High Intensity Objects (%)” value [8] was 20%. The “Population Membrane Permeable-Phenotype (%)” value [8] was 100%, the “Population Mitochondria Different-Phenotype (%)” value [8] was 87% and the “Population Mitotic Cells (%)” value [8] was 2%. For the same molecule, the “Population Normal (%)” value [8] was 79%, the “Population Pyknosed Nuclei (%)” value [8] was 59% and the “Population Tubulin-Different-Phenotype (%)” value [8] was 100%. For the same molecule, the “Total Cell Count” value [8] was 74, the “Population Apoptotic (%)” value [9] was 56% and the “Population Fragmented Nuclei (%)” value [9] was 43%. For the same molecule, the “Population Healthy Nuclei (%)” value [9] was 41%, the “Population Hoechst High Intensity Objects (%)” value [9] was 37% and the “Population Membrane Permeable-Phenotype (%)” value [9] was 6%. For the same molecule, the “Population Mitochondria Different-Phenotype (%)” value [9] was 12%, the “Population Mitotic Cells (%)” value [9] was 43% and the “Population Normal (%)” value [9] was 62%. For the same molecule, the “Population Pyknosed Nuclei (%)” value [9] was 15%, the “Population Tubulin-Different-Phenotype (%)” value [9] was 69% and the “Total Cell Count” value [9] was 246. The “Population Apoptotic (%)” value [10] was 75%, the “Population Fragmented Nuclei (%)” value [10] was 53% and the “Population Healthy Nuclei (%)” value [10] was 43%. For the same molecule, the “Population Hoechst High Intensity Objects (%)” value [10] was 16%, the “Population Membrane Permeable-Phenotype (%)” value [10] was 10% and the “Population Mitochondria Different-Phenotype (%)” value [10] was 5%. For the same molecule, the “Population Mitotic Cells (%)” value [10] was 25%, the “Population Normal (%)” value [10] was 83% and the “Population Pyknosed Nuclei (%)” value [10] was 2%. The “Population Tubulin-Different-Phenotype (%)” value [10] was 61%, the “Total Cell Count” value [10] was 199 and the “Population Apoptotic (%)” value [11] was 100%. For the same molecule, the “Population Fragmented Nuclei (%)” value [11] was 69%, the “Population Healthy Nuclei (%)” value [11] was 20% and the “Population Hoechst High Intensity Objects (%)” value [11] was 33%. The “Population Membrane Permeable-Phenotype (%)” value [11] was 41%, the “Population Mitochondria Different-Phenotype (%)” value [11] was 5% and the “Population Mitotic Cells (%)” value [11] was 0%. For the same molecule, the “Population Normal (%)” value [11] was 66%, the “Population Pyknosed Nuclei (%)” value [11] was 9% and the “Population Tubulin-Different-Phenotype (%)” value [11] was 76%. The “Total Cell Count” value [11] was 123, the “Population Apoptotic (%)” value [12] was 77% and the “Population Fragmented Nuclei (%)” value [12] was 35%. For the same molecule, the “Population Healthy Nuclei (%)” value [12] was 50%, the “Population Hoechst High Intensity Objects (%)” value [12] was 53% and the “Population Membrane Permeable-Phenotype (%)” value [12] was 23%. The “Population Mitochondria Different-Phenotype (%)” value [12] was 38%, the “Population Mitotic Cells (%)” value [12] was 22% and the “Population Normal (%)” value [12] was 46%. For the same molecule, the “Population Pyknosed Nuclei (%)” value [12] was 13%, the “Population Tubulin-Different-Phenotype (%)” value [12] was 52% and the “Total Cell Count” value [12] was 145.
